Measurements as given in ChEMBL document CHEMBL4406834, “Phenylthiazoles with nitrogenous side chain: An approach to overcome molecular obesity” (Eur J Med Chem, 2019).
Converted amounts (≈) assume the structure as drawn. The source made the active and inactive calls. The calls are words filed in the database; no cut-off is given here.

Legend:
Staphylococcus aureus [1] = experiment: Bactericidal activity against methicillin-resistant Staphylococcus aureus USA400 assessed as reduction in bacterial burden at 5 times MIC after 4 hrs by time kill assay; assay type: functional, organism-based
Streptococcus pneumoniae [2] = experiment: Bactericidal activity against methicillin-resistant Streptococcus pneumoniae ATCC 700677 incubated for 18 to 20 hrs followed by replating on tryptic soy agar plate and further incubated for 18 to 24 hrs by CLSI-based broth microdilution assay; assay type: functional
Outline: (§1)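 MBC: after the broth microdilution MIC (CAMHB, ~5 × 10^5 CFU/mL, 37 °C, 18-20 h), 4 µL from wells without growth plated onto tryptic soy agar. Plates incubated 37 °C for 18-20 h. MBC is the lowest concentration giving 99.9% reduction in growth.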

Streptococcus pneumoniae [3] = experiment: Bactericidal activity against cephalosporin-resistant Streptococcus pneumoniae ATCC 51916 incubated for 18 to 20 hrs followed by replating on tryptic soy agar plate and further incubated for 18 to 24 hrs by CLSI-based broth microdilution assay; assay type: functional; outline: as §1
Enterococcus faecium = experiment: Bactericidal activity against vancomycin-resistant Enterococcus faecium ATCC 700221 incubated for 18 to 20 hrs followed by replating on tryptic soy agar plate and further incubated for 18 to 24 hrs by CLSI-based broth microdilution assay; assay type: functional; outline: as §1
Enterococcus faecalis = experiment: Bactericidal activity against vancomycin-resistant Enterococcus faecalis ATCC 51299 incubated for 18 to 20 hrs followed by replating on tryptic soy agar plate and further incubated for 18 to 24 hrs by CLSI-based broth microdilution assay; assay type: functional; outline: as §1
[4] = test system: Staphylococcus epidermidis; experiment: Bactericidal activity against methicillin-resistant Staphylococcus epidermidis NRS101 incubated for 18 to 20 hrs followed by replating on tryptic soy agar plate and further incubated for 18 to 24 hrs by CLSI-based broth microdilution assay; assay type: functional
Streptococcus pneumoniae [5] = experiment: Antibacterial activity against methicillin-resistant Streptococcus pneumoniae ATCC 700677 after 18 to 20 hrs by CLSI-based broth microdilution assay; assay type: functional
Outline: (§2)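 Broth microdilution per CLSI. Strains grown aerobically overnight on tryptone soy agar at 37 °C, adjusted to 0.5 McFarland, then diluted in cation-adjusted Mueller-Hinton broth to about 5 × 10^5 CFU/mL. Compounds (10 mg/mL DMSO stocks) serially diluted. Incubated aerobically at 37 °C for 18-20 h. MIC is the lowest concentration with no visible growth.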

Streptococcus pneumoniae [6] = experiment: Antibacterial activity against cephalosporin-resistant Streptococcus pneumoniae ATCC 51916 after 18 to 20 hrs by CLSI-based broth microdilution assay; assay type: functional; outline: as §2
Staphylococcus aureus [7] = experiment: Bactericidal activity against methicilline-resistant Staphylococcus aureus NRS386 USA700 incubated for 18 to 20 hrs followed by replating on tryptic soy agar plate and further incubated for 18 to 24 hrs by CLSI-based broth microdilution assay; assay type: functional; outline: as §1
Staphylococcus aureus [8] = experiment: Bactericidal activity against methicilline-resistant Staphylococcus aureus NRS385 USA500 incubated for 18 to 20 hrs followed by replating on tryptic soy agar plate and further incubated for 18 to 24 hrs by CLSI-based broth microdilution assay; assay type: functional; outline: as §1
Staphylococcus aureus [9] = experiment: Bactericidal activity against methicilline-resistant Staphylococcus aureus NRS384 USA300 incubated for 18 to 20 hrs followed by replating on tryptic soy agar plate and further incubated for 18 to 24 hrs by CLSI-based broth microdilution assay; assay type: functional; outline: as §1
Staphylococcus aureus [10] = experiment: Bactericidal activity against methicilline-resistant Staphylococcus aureus NRS123 USA400 incubated for 18 to 20 hrs followed by replating on tryptic soy agar plate and further incubated for 18 to 24 hrs by CLSI-based broth microdilution assay; assay type: functional; outline: as §1
Staphylococcus aureus [11] = experiment: Bactericidal activity against methicilline-resistant Staphylococcus aureus NRS-119 incubated for 18 to 20 hrs followed by replating on tryptic soy agar plate and further incubated for 18 to 24 hrs by CLSI-based broth microdilution assay; assay type: functional; outline: as §1
Staphylococcus aureus [12] = experiment: Bactericidal activity against methicilline-sensitive Staphylococcus aureus ATCC 6538 incubated for 18 to 20 hrs followed by replating on tryptic soy agar plate and further incubated for 18 to 24 hrs by CLSI-based broth microdilution assay; assay type: functional; outline: as §1
Staphylococcus aureus [13] = experiment: Bactericidal activity against Staphylococcus aureus ATCC BAA42 incubated for 18 to 20 hrs followed by replating on tryptic soy agar plate and further incubated for 18 to 24 hrs by CLSI-based broth microdilution assay; assay type: functional; outline: as §1
Staphylococcus aureus [14] = experiment: Antibacterial activity against vancomycin-resistant Staphylococcus aureus 12 after 18 to 20 hrs by CLSI-based broth microdilution assay; assay type: functional; outline: as §2
Staphylococcus aureus [15] = experiment: Antibacterial activity against methicilline-resistant Staphylococcus aureus NRS385 USA500 after 18 to 20 hrs by CLSI-based broth microdilution assay; assay type: functional; outline: as §2
Staphylococcus aureus [16] = experiment: Antibacterial activity against methicilline-resistant Staphylococcus aureus NRS386 USA700 after 18 to 20 hrs by CLSI-based broth microdilution assay; assay type: functional; outline: as §2
Staphylococcus aureus [17] = experiment: Antibacterial activity against methicilline-resistant Staphylococcus aureus NRS384 USA300 after 18 to 20 hrs by CLSI-based broth microdilution assay; assay type: functional; outline: as §2
Staphylococcus aureus [18] = experiment: Antibacterial activity against methicilline-resistant Staphylococcus aureus NRS123 USA400 after 18 to 20 hrs by CLSI-based broth microdilution assay; assay type: functional; outline: as §2
Staphylococcus aureus [19] = experiment: Antibacterial activity against methicilline-resistant Staphylococcus aureus NRS-119 after 18 to 20 hrs by CLSI-based broth microdilution assay; assay type: functional; outline: as §2
Staphylococcus aureus [20] = experiment: Antibacterial activity against methicilline-sensitive Staphylococcus aureus NRS-107 after 18 to 20 hrs by CLSI-based broth microdilution assay; assay type: functional; outline: as §2
Staphylococcus aureus [21] = experiment: Antibacterial activity against Staphylococcus aureus ATCC BAA42 after 18 to 20 hrs by CLSI-based broth microdilution assay; assay type: functional; outline: as §2
[22] = Aqueous solubility of the compound in phosphate buffered saline assessed as concentration that produces no precipitate measured as OD at 540 nm; assay type: physicochemical
Staphylococcus aureus [23] = experiment: Antibacterial activity against methicillin-resistant Staphylococcus aureus NRS384 USA300 after 18 to 20 hrs by broth microdilution assay; assay type: functional; outline: as §2
Escherichia coli [24] = experiment: Antibacterial activity against Escherichia coli BW25113; assay type: functional
Escherichia coli [25] = experiment: Antibacterial activity against TolC-deficient Escherichia coli JW55031; assay type: functional
Escherichia coli [26] = experiment: Antibacterial activity against Escherichia coli ATCC 25922; assay type: functional
Klebsiella pneumoniae [27] = experiment: Antibacterial activity against Klebsiella pneumoniae BAA-1706; assay type: functional
Pseudomonas aeruginosa [28] = experiment: Antibacterial activity against Pseudomonas aeruginosa ATCC 27853; assay type: functional
Pseudomonas aeruginosa [29] = experiment: Antibacterial activity against Pseudomonas aeruginosa ATCC 15442; assay type: functional
Escherichia coli [30] = experiment: Bactericidal activity against Escherichia coli BW25113; assay type: functional
Escherichia coli [31] = experiment: Bactericidal activity against TolC-deficient Escherichia coli JW55031; assay type: functional
Escherichia coli [32] = experiment: Bactericidal activity against Escherichia coli ATCC 25922; assay type: functional
Klebsiella pneumoniae [33] = experiment: Bactericidal activity against Klebsiella pneumoniae BAA-1706; assay type: functional
Pseudomonas aeruginosa [34] = experiment: Bactericidal activity against Pseudomonas aeruginosa ATCC 27853; assay type: functional
Pseudomonas aeruginosa [35] = experiment: Bactericidal activity against Pseudomonas aeruginosa ATCC 15442; assay type: functional
[36] = Safety index, ratio of non-toxic concentration for human Caco2 cells to MIC for methicillin-resistant Staphylococcus aureus NRS384 USA300; assay type: toxicity
Outline: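 Caco-2 cells exposed to compound in triplicate at 32, 64 and 128 µg/mL for 2 h, then MTS reagent for 4 h, absorbance at OD490. Viability expressed as percent of DMSO control. Highest non-toxic concentration divided by the broth microdilution MIC against MRSA USA300.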

Compound	inhibition (Staphylococcus aureus [1])	MBC (Streptococcus pneumoniae [2]) [mg/L]	MBC (Streptococcus pneumoniae [3]) [mg/L]	MBC (Enterococcus faecium) [mg/L]	MBC (Enterococcus faecalis) [mg/L]	MBC [4] [mg/L]	MIC (Streptococcus pneumoniae [5]) [mg/L]	MIC (Streptococcus pneumoniae [6]) [mg/L]	MBC (Staphylococcus aureus [7]) [mg/L]	MBC (Staphylococcus aureus [8]) [mg/L]	MBC (Staphylococcus aureus [9]) [mg/L]	MBC (Staphylococcus aureus [10]) [mg/L]	MBC (Staphylococcus aureus [11]) [mg/L]	MBC (Staphylococcus aureus [12]) [mg/L]	MBC (Staphylococcus aureus [13]) [mg/L]	MIC (Staphylococcus aureus [14]) [mg/L]	MIC (Staphylococcus aureus [15]) [mg/L]	MIC (Staphylococcus aureus [16]) [mg/L]	MIC (Staphylococcus aureus [17]) [mg/L]	MIC (Staphylococcus aureus [18]) [mg/L]	also measured
C/C(=N\NC(=N)N)c1sc(-c2ccc(N3CCCC(C)C3)cc2)nc1C (stereo unspecified)	Active	32 (≈ 86.4 µM)	16 (≈ 43.2 µM)	32 (≈ 86.4 µM)	32 (≈ 86.4 µM)	8 (≈ 21.6 µM)	8 (≈ 21.6 µM)	8 (≈ 21.6 µM)	8 (≈ 21.6 µM)	16 (≈ 43.2 µM)	16 (≈ 43.2 µM)	16 (≈ 43.2 µM)	16 (≈ 43.2 µM)	16 (≈ 43.2 µM)	16 (≈ 43.2 µM)	8 (≈ 21.6 µM)	8 (≈ 21.6 µM)	8 (≈ 21.6 µM)	4 (≈ 10.8 µM)	8 (≈ 21.6 µM)	MIC (Staphylococcus aureus [19]): 8 mg/L (≈ 21.6 µM); MIC (Staphylococcus aureus [20]): 8 mg/L (≈ 21.6 µM); MIC (Staphylococcus aureus [21]): 8 mg/L (≈ 21.6 µM); solubility kinetic [22]: 435 µM (≈ 161 µg/mL); MIC (Staphylococcus aureus [23]): 4 mg/L (≈ 10.8 µM); MIC (Escherichia coli [24]): 32 mg/L (≈ 86.4 µM); MIC (Escherichia coli [25]): 8 mg/L (≈ 21.6 µM); MIC (Escherichia coli [26]): 16 mg/L (≈ 43.2 µM); MIC (Klebsiella pneumoniae [27]): 16 mg/L (≈ 43.2 µM); MIC (Pseudomonas aeruginosa [28]): > 64 mg/L; MIC (Pseudomonas aeruginosa [29]): > 64 mg/L; MBC (Escherichia coli [30]): 32 mg/L (≈ 86.4 µM); MBC (Escherichia coli [31]): 16 mg/L (≈ 43.2 µM); MBC (Escherichia coli [32]): 32 mg/L (≈ 86.4 µM); MBC (Klebsiella pneumoniae [33]): 32 mg/L (≈ 86.4 µM); MBC (Pseudomonas aeruginosa [34]): > 64 mg/L; MBC (Pseudomonas aeruginosa [35]): > 64 mg/L; selectivity ratio [36]: 8
C/C(=N\NC(=N)N)c1sc(-c2ccc(N3CCCCC3)cc2)nc1C	Active	16 (≈ 44.9 µM)	16 (≈ 44.9 µM)	32 (≈ 89.8 µM)	64 (≈ 180 µM)	8 (≈ 22.4 µM)	8 (≈ 22.4 µM)	8 (≈ 22.4 µM)	16 (≈ 44.9 µM)	32 (≈ 89.8 µM)	16 (≈ 44.9 µM)	16 (≈ 44.9 µM)	16 (≈ 44.9 µM)	8 (≈ 22.4 µM)	16 (≈ 44.9 µM)	4 (≈ 11.2 µM)	8 (≈ 22.4 µM)	4 (≈ 11.2 µM)	4 (≈ 11.2 µM)	8 (≈ 22.4 µM)	MIC (Staphylococcus aureus [19]): 4 mg/L (≈ 11.2 µM); MIC (Staphylococcus aureus [20]): 4 mg/L (≈ 11.2 µM); MIC (Staphylococcus aureus [21]): 4 mg/L (≈ 11.2 µM); solubility kinetic [22]: 480 µM (≈ 171 µg/mL); MIC (Staphylococcus aureus [23]): 4 mg/L (≈ 11.2 µM); MIC (Escherichia coli [24]): 32 mg/L (≈ 89.8 µM); MIC (Escherichia coli [25]): 32 mg/L (≈ 89.8 µM); MIC (Escherichia coli [26]): 64 mg/L (≈ 180 µM); MIC (Klebsiella pneumoniae [27]): 64 mg/L (≈ 180 µM); MIC (Pseudomonas aeruginosa [28]): > 64 mg/L; MIC (Pseudomonas aeruginosa [29]): > 64 mg/L; MBC (Escherichia coli [30]): 64 mg/L (≈ 180 µM); MBC (Escherichia coli [31]): 32 mg/L (≈ 89.8 µM); MBC (Escherichia coli [32]): 64 mg/L (≈ 180 µM); MBC (Klebsiella pneumoniae [33]): 64 mg/L (≈ 180 µM); MBC (Pseudomonas aeruginosa [34]): > 64 mg/L; MBC (Pseudomonas aeruginosa [35]): > 64 mg/L; selectivity ratio [36]: 16
